In ChEMBL document CHEMBL4033789, “Discovery of a New Four-Leaf Clover-Like Ligand as a Potent c-MYC Transcription Inhibitor Specifically Targeting the Promoter G-Quadruplex” (J Med Chem, 2018) one finds Activity data, which are given here for one compound.

One data set concerns Mus musculus. In words: Toxicity in nude BALB/c mouse xenografted with human SiHa cells assessed as signs of pain at 5 to 20 mg/kg, ip administered every other day for 24 days. As to conditions: in vivo, 576 h; call rule not given here. It counts as organism-based.
The nature of data set [1]: Binding affinity to 1 uM VEGF promoter G-quadruplex DNA (unknown origin) at 1 uM after 1 min by fluorescence spectroscopic analysis. It counts as ADME. Put shortly:
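Fluorescence emission spectra of 1 µM compound mixed with 1 µM pre-annealed oligonucleotide (G-quadruplexes folded in 100 mM KCl by heating to 95 °C for 5 min, slow cooling), in Tris-HCl buffer.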

SMILES strings stand for the structures.

As for `CCn1c2ccccc2c2cc(-c3nc(-c4ccc(N5CCN(C)CC5)cc4)c(-c4ccc(N5CCN(C)CC5)cc4)n3-c3ccc(OC)cc3)ccc21`, the Activity result with Mus musculus is listed as “Non-Toxic”; in data set [1], “Not Active”.
